UPR XBP1 act – activators of adaptive arm of unfolded protein response (XBP1). CHO-XBP1 luciferase reporter, IRE1-XBP1 UPR activation, luminescence; percent of tunicamycin response, DMSO as zero. activation, % at 20 µM. actives 0.33% (n = 330,000);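 active means versus positive control, 20 µM dose yields 30% or more activation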
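Assay system: IRE1-XBP1 luciferase reporter CHO line. Input: 1000 cells/well. Buffer or medium: F12 with 10% serum. Doses: 20 µM, 1% DMSO. Times: overnight seeding at 37 °C, 6 h compound treatment at 37 °C. Technique: Steady-Glo luciferase glow luminescence, 10 min after reagent addition.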
ABHD5-PLIN5 inh – ABHD5-PLIN5 protein interaction inhibition | actives 0.78% (n = 360,000) | Split G. princeps luciferase complementation, luminescence, 4 h | AID 602281 | Q00G26+Q8WTS1 | inhibition, % at 4 µM;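 active means inhibition above the mean inhibition across every tested compound plus 3 SD, cut at about 22% in these data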
Granule exo inh – blocks lytic granule exocytosis; actives 0.66% (n = 360,000); TALL-104 LAMP-1 surface exposure, flow cytometry; cells stimulated with thapsigargin and PMA; AID 651702; inhibition, % at 10 µM;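 active means inhibition above about 55%, limit read from the data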
Mdm2-MdmX inh – inhibitors of human Mdm2/MdmX interaction | O15151+Q00987 | SaOS-2 split-luciferase Mdm2/MdmX complementation, luminescence | inhibition, % at 8 µM | actives 3% (n = 330,000) | AID 485346;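 active means inhibition of at least 50% at 8 µM in the primary screen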
Target sequence (O15151 whole entry, looked up): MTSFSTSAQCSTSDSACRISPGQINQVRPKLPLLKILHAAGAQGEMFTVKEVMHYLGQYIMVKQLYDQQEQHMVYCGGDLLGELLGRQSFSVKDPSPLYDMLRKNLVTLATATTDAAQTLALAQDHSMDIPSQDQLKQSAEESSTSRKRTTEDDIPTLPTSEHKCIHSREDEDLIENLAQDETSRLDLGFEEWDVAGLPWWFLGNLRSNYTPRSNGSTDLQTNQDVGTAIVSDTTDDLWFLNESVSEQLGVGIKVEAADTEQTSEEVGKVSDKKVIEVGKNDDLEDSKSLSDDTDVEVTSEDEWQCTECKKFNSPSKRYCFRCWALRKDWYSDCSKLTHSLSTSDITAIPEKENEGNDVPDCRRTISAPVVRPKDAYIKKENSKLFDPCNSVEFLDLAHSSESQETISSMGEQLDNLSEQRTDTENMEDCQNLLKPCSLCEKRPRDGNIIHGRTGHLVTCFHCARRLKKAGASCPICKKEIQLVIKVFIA
Target sequence (Q00987 whole entry, looked up): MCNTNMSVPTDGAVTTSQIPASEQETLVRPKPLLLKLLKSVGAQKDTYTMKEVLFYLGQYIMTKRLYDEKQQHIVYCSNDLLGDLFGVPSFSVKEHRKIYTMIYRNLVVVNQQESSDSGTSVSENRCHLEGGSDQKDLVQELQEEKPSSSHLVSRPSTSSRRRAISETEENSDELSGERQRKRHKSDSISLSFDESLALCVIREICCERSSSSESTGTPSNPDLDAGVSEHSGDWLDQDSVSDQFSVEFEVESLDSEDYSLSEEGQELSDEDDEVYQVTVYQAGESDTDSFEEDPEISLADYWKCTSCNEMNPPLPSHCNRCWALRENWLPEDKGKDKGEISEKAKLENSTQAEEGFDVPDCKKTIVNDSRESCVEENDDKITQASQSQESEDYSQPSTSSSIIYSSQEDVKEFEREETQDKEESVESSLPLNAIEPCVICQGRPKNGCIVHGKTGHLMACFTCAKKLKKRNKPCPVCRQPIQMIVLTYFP
CHOP UPR activ – apoptotic UPR (CHOP) activation; activation, % at 10 µM; actives 0.34% (n = 330,000); AID 449763; CHO-CHOP luciferase reporter, luminescence; percent of tunicamycin response over DMSO baseline;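 active means at 10 µM dose, activation of 40% or more, normalized to positive control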
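assay system = CHO CHOP reporter cells | amount = 500 CHO-CHOP cells per well | buffer or medium = F12 with 10% FBS | incubation = 16-18 h cell attachment, then 6 h compound exposure, 37 °C | detection = luminescence read with Steady-Glo | read-out = percent activation relative to tunicamycin control | controls = tunicamycin high control, DMSO low control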
A number is an active result; . = inactive; / = no result shown. This is a sample that favours compounds with a hit; in the whole collection about 4% have one here.

SMILES	UPR XBP1 act	ABHD5-PLIN5 inh	Granule exo inh	Mdm2-MdmX inh	CHOP UPR activ
CCN1/C(=C/c2ccc3cc(C)ccc3[n+]2CC)Sc2cc(C)ccc21	/	.	85.3	/	/
Cn1c(C(=O)Nc2ccc3c(c2)OCCO3)cc2c(=O)n(C)c3ccccc3c21	.	.	79.6	.	.
O=C(O)CCCN1C(=O)/C(=C/c2ccc(-c3nc4ccccc4s3)o2)SC1=S	.	.	66	.	.
COC(=O)C1=C(\O)CCCC/C=C\1C(=O)O	/	22	.	/	/
CC(C)C[C@H]1CNC(=S)N1C[C@H]1CCCN1C[C@H](Cc1ccc(O)cc1)N1C[C@H](Cc2ccc(O)cc2)N(CC2CCCCCC2)C1=S	/	26.6	.	/	/
O=C(N/N=C/C=C/c1cccc([N+](=O)[O-])c1)C(O)c1ccccc1 (centres undefined)	.	.	.	.	.
COc1ccc(CCN(C(=S)Nc2ccccc2)C2CC(=O)N(c3ccccc3)C2=O)cc1 (centres undefined)	.	.	.	.	.
CCOC(=O)C1=C(Cc2ccc(C)cc2)C(=O)c2ccccc2C1=O	.	/	/	.	97.5
Nc1ccc(C23CC4CC(CC(CO)(C4)C2)C3)cc1	.	.	.	.	.
O=C(COC(=O)c1ccc(O)cc1)c1ccc2c(c1)OCCO2	.	.	.	.	.
CCc1ccc(NC(=O)Nc2ccon2)cc1	.	.	.	.	.
CCn1c(CSc2nc3ccccc3s2)nnc1SCC(=O)c1ccc(Cl)cc1	.	.	.	.	.
CCC(C)c1ccc(NC(=O)c2cccnc2)cc1 (centres undefined)	.	.	.	.	.
O=C(c1ccco1)N(CCC(c1ccccc1)c1ccco1)Cc1ccco1 (centres undefined)	.	28	.	.	.
CC(C)CN(C(=O)COc1cccc(-n2cnnn2)c1)C1CCS(=O)(=O)C1 (centres undefined)	.	.	.	.	.
O=C1C=C(c2c(O)ccc3ccccc23)c2ccccc2C1=O	/	91	104	/	/
O=C(O)Cn1c(CCS(=O)(=O)c2ccc(Br)cc2)nc2ccccc21	.	.	.	.	.
CCCN(C(=O)c1ccco1)c1nnc(-c2ccncc2)s1	.	.	.	.	.
O=C(C[n+]1cccc(CNC(=O)c2ccc(OC(F)F)cc2)c1)Nc1ccccc1Cl	.	.	.	.	.
O=[N+]([O-])c1ccc2c3n([n+]([O-])c2c1)CCN=C3c1ccc(Cl)cc1	.	.	77.9	.	.
CCOC(=O)C1CCCN(C(=O)Cn2sc3nc(C)cc(C)c3c2=O)C1 (centres undefined)	.	64	84	.	.
CCOC(=O)c1ccc(COC(=O)c2ccc3c(c2)-c2ccccc2C3=O)cc1	.	.	.	.	.
Cc1c(C=O)c2cc(OCc3ccccc3)ccc2n1C	.	.	69	.	.
Cc1ccc(-c2csc3nc4c5ccccc5c(NCCCN5CCOCC5)nn4c(=O)c23)cc1	.	/	/	.	.
O=C(O)CCCCCN1C(=O)/C(=C\c2ccc(-c3ccc(Cl)cc3)o2)SC1=S	.	.	87	.	.
SMILES	UPR XBP1 act	ABHD5-PLIN5 inh	Granule exo inh	Mdm2-MdmX inh	CHOP UPR activ
COc1ccc(NC(=O)/C(C#N)=C/c2ncc([N+](=O)[O-])n2C)c(OC)c1	.	.	97	.	.
COc1ccc(/C=C2\SC(=S)N(CCCC(=O)N3CCN(C)CC3)C2=O)cc1	.	.	62.7	.	.
Cc1ccc(S(=O)(=O)CCC(=O)c2ccc(F)cc2)cc1	.	.	.	.	.
Cc1c(C(=O)N2CCCC2)sc(NC(=O)c2ccc(Cl)cc2)c1C#N	.	.	.	.	.
CC(=O)c1ccc(Nc2ncnc3ccc(Br)cc23)cc1	/	.	.	/	/
CCc1ccc(/C=C2\SC(=S)N(CCCC(=O)N3CCN(C)CC3)C2=O)cc1	/	.	72.0	/	/
Cc1cc(C)cc(NS(=O)(=O)c2coc(C(N)=O)c2)c1	.	.	.	.	.
Cc1c(C(=O)O)oc2ccc(S(=O)(=O)NCc3ccccc3)cc12	.	.	.	.	.
O=C1CCN(C2CCN(Cc3nc(Cc4ccccc4F)no3)CC2)CCN1	.	.	.	.	.
N#CC1(NC(=O)COC(=O)c2cc(O)c3ccccc3c2O)CCCCC1	.	.	61.1	.	.
CC(C)COC(=O)NCC12C=CC(O1)C1C(=O)N(c3ccc(Cl)cc3)C(=O)C12 (centres undefined)	.	.	91	.	.
COc1ccc(-n2c(=S)[nH]c3cc(C(=O)Nc4ccccc4OC)ccc3c2=O)cc1	31.7	/	/	.	.
CCN1/C(=C/c2ccc3cc(C)ccc3[n+]2C)Sc2ccc3sccc3c21	/	.	61.5	/	/
CCN(CC)C(=S)Nc1ccc2nc3n(c(=O)c2c1)CCCCC3	.	.	.	.	.
COC(=O)[C@@H](NCc1cccc(CN[C@H](C(=O)OC)c2ccccc2)c1)c1ccccc1	.	.	66	.	.
Cn1nc(CC(=O)NC2CCCCCCCCCCC2)c2ccccc2c1=O	.	.	.	.	.
CC(/C=C\c1ccccc1)=C/C(=O)O	.	.	.	.	.
O=C(Cn1ncn2c(cc3ccccc32)c1=O)NCc1ccco1	.	29.3	.	.	.
COc1ccc(OC)c(S(=O)(=O)N2CCCC(C)C2)c1 (centres undefined)	.	.	.	.	.
Cc1cccc(NC(=O)C2CCN(S(=O)(=O)c3c(C)noc3/C=C/c3ccco3)CC2)n1	.	23	.	.	.
O=S(=O)(c1ccc(OCC(O)CN2CCCC2)cc1)N1CCOCC1 (centres undefined)	.	.	.	.	.
Cc1nn(-c2ccc(F)cc2)c2nc(N)c(C#N)c(-c3cccs3)c12	.	.	.	.	.
C=CCNC(=O)/C(C#N)=C/c1ccccc1OCc1ccc(C(=O)OC)cc1	.	22.0	.	.	.
O=C(C(Cc1ccc(Cl)cc1)NS(=O)(=O)c1ccccc1)N1CC[C@@]2(O)CCCC[C@H]2C1 (some centres undefined)	.	.	.	.	.
O=C(O)C1C2C=CC(O2)C1C(=O)Nc1ccccc1C(F)(F)F (centres undefined)	.	.	83	.	.
SMILES	UPR XBP1 act	ABHD5-PLIN5 inh	Granule exo inh	Mdm2-MdmX inh	CHOP UPR activ
Cc1oc(-c2ccc(F)cc2)cc1-c1nn2c(-c3ccoc3C)nnc2s1	.	29.5	.	.	.
Cc1ccc(-c2nc(=S)c3c(n2Cc2ccco2)CC(C)(C)OC3)cc1	.	54.7	61.1	.	.
CC(C)C[C@@H](CN1CCCC1CN1C(=S)NC[C@@H]1Cc1ccc(O)cc1)N1C[C@H](Cc2ccc(O)cc2)N(CC2CCCCCC2)C1=S (some centres undefined)	/	.	56.3	/	/
COc1ccccc1N(CC(=O)NCCc1ccccc1)C(=O)CCC(=O)Nc1ccccn1	.	.	.	.	.
Cc1nc2cc(NCc3nc4ccccc4n3Cc3ccccc3)ccc2n1C	.	22	.	.	.
Cc1ccc([N+](=O)[O-])cc1N/C=C1\CCc2ccccc2C1=O	.	.	57	.	.
